# In ChEMBL document CHEMBL1275524, “Activities of antifungal agents against yeasts and filamentous fungi: assessment according to the methodology of the European Committee on Antimicrobial Susceptibility Testing” (2008):
# How the values were obtained:
# [1] = tested on: Sporothrix schenckii; experiment: Antifungal activity against Sporothrix schenckii by EUCAST method; format: functional; details: read-out: MEC
# Procedure, shortened: (§1)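 Broth microdilution following the EUCAST reference procedure for spore-forming moulds, in flat-bottom plates with RPMI 1640 plus 2% glucose. Inoculum was 2 × 10^5 to 5 × 10^5 CFU/ml. MICs were read visually at 24 and 48 h as 100% growth reduction versus a drug-free control for polyenes and azoles. MEC was used for caspofungin. Tests were run in duplicate and repeated twice.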
# [2] = tested on: Lomentospora prolificans; experiment: Antifungal activity against Scedosporium prolificans; format: functional; procedure, shortened: as §1
# [3] = tested on: Cunninghamella; experiment: Antifungal activity against Cunninghamella species by EUCAST method; format: functional; details: read-out: MEC
# [4] = tested on: Trichosporon inkin; experiment: Antifungal activity against Trichosporon inkin by EUCAST method; format: functional
# Procedure, shortened: (§2)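 Nonfermentative yeasts were tested by the EUCAST microdilution recommendations with one change: plates were sealed and agitated at 350 rpm and 30°C for 48 h.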
# [5] = Antifungal activity against Rhinocladiella aquaspersa by EUCAST method; format: functional
# Procedure, shortened: (§3)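 Dematiaceous fungi were tested by the EUCAST spore-forming mold reference procedure: flat-bottom microdilution plates, RPMI 1640 plus 2% glucose, inoculum 2 × 105 to 5 × 10^5 CFU/ml. Endpoints were read visually at 24 and 48 h. Polyenes and azoles: 100% growth reduction vs drug-free control. CPF: minimum effective concentration. Run in duplicate and repeated twice.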
# [6] = tested on: Nakaseomyces glabratus; experiment: Antifungal activity against Candida glabrata; format: functional
# Procedure, shortened: (§4)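 Broth microdilution in flat-bottom plates in RPMI 1640 with 2% glucose; inoculum 0.5 × 105 to 2.5 × 10^5 CFU/ml. MICs were read spectrophotometrically at 24 h. AMB endpoint: ≥90% growth reduction vs drug-free control well. Azole and CPF endpoint: 50% reduction in optical density. MFC was taken as the lowest concentration giving 99% killing.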
# [7] = tested on: Candida albicans; experiment: Antifungal activity against Candida albicans by EUCAST method; format: functional; procedure, shortened: as §4
# [8] = tested on: Clavispora lusitaniae; experiment: Antifungal activity against Candida lusitaniae by EUCAST method; format: functional; procedure, shortened: as §4
# [9] = tested on: Pichia kudriavzevii; experiment: Antifungal activity against Candida krusei; format: functional
# Procedure, shortened: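 EUCAST broth microdilution for yeasts in flat-bottom plates, RPMI 1640 with 2% glucose, inoculum 0.5 × 105 to 2.5 × 10^5 CFU/ml. […] MFC is the lowest concentration giving 99% killing.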
# [10] = tested on: Fusarium solani; experiment: Antifungal activity against Fusarium solani; format: functional
# [11] = tested on: Meyerozyma guilliermondii; experiment: Antifungal activity against Candida guilliermondii; format: functional; procedure, shortened: as §4
# [12] = tested on: Cunninghamella; experiment: Antifungal activity against Cunninghamella species; format: functional
# [13] = tested on: Candida parapsilosis; experiment: Antifungal activity against Candida parapsilosis by EUCAST method; format: functional; details: Lodderomyces parapsilosis; procedure, shortened: as §4
# [14] = tested on: Cryptococcus gattii; experiment: Antifungal activity against Cryptococcus neoformans var. gattii; format: functional, Cryptococcus bacillisporus
# Procedure, shortened: (§5)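 EUCAST yeast microdilution, modified for nonfermentative yeasts: plates were sealed and agitated at 350 rpm and 30°C for 48 h.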
# [15] = tested on: Aspergillus fumigatus; experiment: Antifungal activity against Aspergillus fumigatus by EUCAST method; format: functional
# [16] = tested on: Talaromyces marneffei; experiment: Antifungal activity against Penicillium marneffei; format: functional
# [17] = tested on: Curvularia lunata; experiment: Antifungal activity against Curvularia lunata by EUCAST method; format: functional; details: read-out: MEC; procedure, shortened: as §3
# [18] = tested on: Cryptococcus gattii; experiment: Antifungal activity against Cryptococcus neoformans var. gattii by EUCAST method; format: functional, Cryptococcus bacillisporus; procedure, shortened: as §5
# [19] = tested on: Rhizomucor; experiment: Antifungal activity against Rhizomucor species; format: functional
# [20] = tested on: Talaromyces marneffei; experiment: Antifungal activity against Penicillium marneffei by EUCAST method; format: functional; details: read-out: MEC
# [21] = Antifungal activity against Rhizopus microsporus var. oligosporus; format: functional; procedure, shortened: as §1
# [22] = tested on: Trichosporon asahii; experiment: Antifungal activity against Trichosporon asahii by EUCAST method; format: functional; procedure, shortened: as §2
# [23] = tested on: Penicillium sp.; experiment: Antifungal activity against Penicillium species; format: functional
# [24] = tested on: Mucor; experiment: Antifungal activity against Mucor species by EUCAST method; format: functional; details: read-out: MEC
# [25] = tested on: Mucor; experiment: Antifungal activity against Mucor species; format: functional
# [26] = tested on: Fusarium solani; experiment: Antifungal activity against Fusarium solani by EUCAST method; format: functional; details: read-out: MEC
# [27] = tested on: Clavispora lusitaniae; experiment: Antifungal activity against Candida lusitaniae; format: functional; procedure, shortened: as §4
# [28] = tested on: Rhizomucor; experiment: Antifungal activity against Rhizomucor species by EUCAST method; format: functional; details: read-out: MEC; procedure, shortened: as §1
# [29] = tested on: Sporothrix schenckii; experiment: Antifungal activity against Sporothrix schenckii; format: functional; procedure, shortened: as §1
# [30] = tested on: Pichia kudriavzevii; experiment: Antifungal activity against Candida krusei by EUCAST method; format: functional; procedure, shortened: as §4
# [31] = tested on: Geotrichum candidum; experiment: Antifungal activity against Geotrichum candidum by EUCAST method; format: functional
# [32] = tested on: Nakaseomyces glabratus; experiment: Antifungal activity against Candida glabrata by EUCAST method; format: functional; procedure, shortened: as §4
# [33] = tested on: Trichosporon asahii; experiment: Antifungal activity against Trichosporon asahii; format: functional; procedure, shortened: as §2
# [34] = tested on: Rhizopus; experiment: Antifungal activity against Rhizopus species by EUCAST method; format: functional; details: read-out: MEC; procedure, shortened: as §1
# [35] = tested on: Lichtheimia corymbifera; experiment: Antifungal activity against Absidia corymbifera; format: functional
# [36] = tested on: Geotrichum candidum; experiment: Antifungal activity against Geotrichum candidum; format: functional
# [37] = tested on: Curvularia australiensis; experiment: Antifungal activity against Bipolaris australiensis by EUCAST method; format: functional; details: read-out: MEC; procedure, shortened: as §3
smiles,measurement,setting,value
CC[C@H](C)C[C@H](C)CCCCCCCCC(=O)N[C@H]1C[C@@H](O)[C@@H](NCCN)NC(=O)[C@@H]2[C@@H](O)CCN2C(=O)[C@H]([C@H](O)CCN)NC(=O)[C@H]([C@H](O)[C@@H](O)c2ccc(O)cc2)NC(=O)[C@@H]2C[C@@H](O)CN2C(=O)[C@H]([C@@H](C)O)NC1=O [CASPOFUNGIN],minimal effective concentration,[1],> 8 µg/mL
same,MFC,[2],> 8 µg/mL
same,minimal effective concentration,[3],> 8 µg/mL
same,MIC,[4],5.33 µg/mL
same,MEC,[5],> 8 µg/mL
same,MFC,[6],0.15 µg/mL
same,MIC,[7],0.14 µg/mL
same,MIC,[8],0.32 µg/mL
same,MFC,[9],2 µg/mL
same,MFC,[10],> 8 µg/mL
same,MFC,[11],> 2 µg/mL
same,MFC,[12],> 8 µg/mL
same,MIC,[13],0.82 µg/mL
same,MFC,[14],> 8 µg/mL
same,MIC,[15],0.45 µg/mL
same,minimal effective concentration,[15]; read-out: MEC,0.25 µg/mL
same,MFC,[16],> 8 µg/mL
same,minimal effective concentration,[17],> 8 µg/mL
same,MIC,[18],5.33 µg/mL
same,MFC,[19],> 8 µg/mL
same,minimal effective concentration,[20],> 8 µg/mL
same,MFC,[21],> 8 µg/mL
same,MIC,[22],4 µg/mL
same,MFC,[23],> 8 µg/mL
same,minimal effective concentration,[24],> 8 µg/mL
same,MFC,[25],> 8 µg/mL
same,minimal effective concentration,[26],> 8 µg/mL
same,MFC,[27],4 µg/mL
same,minimal effective concentration,[28],> 8 µg/mL
same,MFC,[29],> 8 µg/mL
same,MIC,[30],0.58 µg/mL
same,MIC,[31],3 µg/mL
same,MIC,[32],0.32 µg/mL
same,MFC,[33],> 8 µg/mL
same,minimal effective concentration,[34],> 8 µg/mL
same,MFC,[35],> 8 µg/mL
same,MFC,[36],> 8 µg/mL
same,minimal effective concentration,[37],> 8 µg/mL
